From PubChem
Diaph act CS: diaphorase activation or chemical reduction counter-screen | activation factor at 20 µM | Diaphorase/resazurin coupled assay, resorufin fluorescence, 16 min; stronger effect = higher value; 1 = vehicle wells, 0 = NADH-free wells | hit rate 0.005% among 190,000;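 active means diaphorase activity raised at least twofold by the compound at 20 µM; inactive means activation factor below 2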
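Assay system: bacterial diaphorase enzyme (C. kluyveri) / Input: enzyme 0.07 U/mL final / Medium: 50 mM HEPES pH 7.4 with 4.542 mM MgCl2, 0.005% Tween 20 / Doses: single compound dose of 20 µM, 1% DMSO final / Incubation: 16 min enzyme reaction, ambient temperature / Signal: fluorescence, excitation 544 nm and emission 590 nm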
Diaphorase inh: inhibits diaphorase or chemically oxidizes, flagging diaphorase assay artifacts. diaphorase resazurin-to-resorufin fluorescence, NADH, 16 min; bacterial (C. kluyveri) enzyme, not human. inhibition, % at 20 µM. hit rate 0.69% among 190,000;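 active means primary screen inhibition at 20 µM above a set limit, cut at about 50% in these data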;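 further: plate controls were DMSO with full reaction for no effect and wells lacking NADH for full effect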
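Assay system: diaphorase enzyme from Clostridium kluyveri; Input: enzyme working solution with 0.14 U/mL diaphorase; Timing: 16 min at room temperature; Technique: resorufin fluorescence, excitation 544 nm, emission 590 nm; Benchmarks: positive control minus NADH, DMSO neutral control.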
FLuc stim CS: affects firefly luciferase, flagging false hits in luciferase stimulation screens | P08659 | ATPlite luciferase biochemical, luminescence, 10 min; 0 = ATP-free wells, 1 = DMSO control | activation factor at 10 µM | 200,000 tested, under 10 active | AID 1027;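 active means luciferase activation factor, scaled between plate controls, of at least 2 with compound at 10 µM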
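System: cell-free luciferase reagent; medium: PBS as buffer for the ATP substrate; doses: test compounds dosed from 2 mM stocks in 100% DMSO; incubation: 10 min, room temperature; measured by: luminescence from luciferase reaction; read-out: luciferase activation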
PMI act: increases human mannose-6-phosphate isomerase activity; hit rate 0.005% among 190,000; AID 1214; P34949; activation factor at 20 µM; purified human PMI, coupled resazurin fluorescence, 20 min; stronger effect = higher value; 1 = vehicle control, 0 substrate-free wells;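 active means activation factor of 2 or more at 20 µM, relative to plate controls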
Target sequence (P34949 whole entry, looked up): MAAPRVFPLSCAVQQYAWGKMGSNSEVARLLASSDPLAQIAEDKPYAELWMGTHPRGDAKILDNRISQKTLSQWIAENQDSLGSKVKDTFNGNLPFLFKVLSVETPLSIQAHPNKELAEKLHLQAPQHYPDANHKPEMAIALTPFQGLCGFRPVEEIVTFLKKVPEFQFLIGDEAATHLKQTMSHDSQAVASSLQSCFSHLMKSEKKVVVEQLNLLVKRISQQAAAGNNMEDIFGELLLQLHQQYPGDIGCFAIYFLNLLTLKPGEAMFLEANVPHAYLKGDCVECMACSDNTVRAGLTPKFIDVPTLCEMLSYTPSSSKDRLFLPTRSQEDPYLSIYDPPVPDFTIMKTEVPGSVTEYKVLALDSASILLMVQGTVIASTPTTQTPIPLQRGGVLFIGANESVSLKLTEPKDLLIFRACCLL
PMI act satM6P: activators of human phosphomannose isomerase at near-saturating mannose 6-phosphate; activation factor at 20 µM; P34949; AID 1216; coupled PMI enzyme assay, resazurin fluorescence, 20 min; stronger effect = higher value; 1 = untreated enzyme, 0 = substrate-free blank; hit rate 0.34% among 190,000;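 active means activation factor of 2 or more at 20 µM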
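Material: human phosphomannose isomerase with PGI, G6PDH, diaphorase coupling enzymes / Reagent: Man-6-P substrate 1.0 mM / Dosing: single compound dose of 20 µM, 1% DMSO final / Incubation: enzyme reaction with compound 20 min at room temperature / Signal: resorufin fluorescence (Ex 544/Em 590 nm) from resazurin via diaphorase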
FLuc inh counter: inhibits firefly luciferase, flagging false hits in luciferase inhibition screens | ATPLite firefly luciferase biochemical luminescence, 10 min | inhibition, % at 10 µM | hit rate 1.5% among 200,000;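 active means inhibition above about 50% when tested at 10 µM, limit read from the data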
An asterisk follows results filed as active. Sampled rows, rich in hits. Any-hit rate of the full collection: about 2.5%.

SMILES	Diaph act CS	Diaphorase inh	FLuc stim CS	PMI act	PMI act satM6P	FLuc inh counter
Cc1ccccc1-c1nc(-c2cccnc2)no1	0.9	10	0.8	1.1	1	21
CC(=O)N=Cc1c(C)c(C#N)c(=O)n(C)c1O	0.7	29	1	1	0.5	-2
COc1cccc2cc(-c3ccccc3)c(=O)oc12	1.1	-6	0.4	1	1	60*
CCOc1c(O)ccc(/C=C2\SC(=S)NC2=O)c1[N+](=O)[O-]	0.5	54*	0.6	0.4	0.4	44
Cc1ccc(C(=O)C(C)OC(=O)c2ccccc2[N+](=O)[O-])cc1 (configuration not stated)	0.9	14	0.3	1	0.9	65*
O=C(CN1CCN(S(=O)(=O)c2ccccc2)CC1)Nc1ccc2c(c1)CCC2	0.8	16	1	1	1	2
O=C1OC(c2ccccc2)=C/C1=C/c1cccs1	0.9	10	0.2	1.1	1	79*
COc1cc2[nH]c(=S)nc(NC3CCCCCC3)c2cc1OC	0.2	75*	1	1	1	-2
COc1cc(/C=N/NC(=O)Cn2nnc3ccccc32)ccc1O	1.1	-8	1	1.1	1	4
CCc1ccc2[nH]c(=O)c(C(c3nnnn3Cc3ccco3)N3CCC(C)CC3)cc2c1 (configuration not stated)	0.7	32	1.1	0.8	0.8	-5
COc1ccc(C2=Nn3c(nnc3-c3ccco3)SC2)cc1	1.1	-6	1	1.2	1.2	-2
COc1ccc(-n2cccc2/C=C2\C(=N)N3N=C(c4ccco4)SC3=NC2=O)cc1	0.3	74*	1	1.2	1.1	-3
c1ccc(-c2n[nH]c3ccccc23)cc1	0.9	6	1	0.9	1	-2
CCCC(=O)N1CCc2cc(-c3nc(N)sc3C)ccc21	0.9	7	0.8	0.9	1	15
O=[N+]([O-])c1ccccc1N/N=C1\CC2CC=CC12 (configuration not stated)	0.4	61*	0.9	1	0.9	8
Cc1ccccc1N/C(=C(/C(Cl)=C(Cl)Cl)[N+](=O)[O-])n1nnc2ccccc21	0.9	12	1	1.6	2.2*	0
CCN(CC)c1ccc(NC(=O)c2ccc(Br)o2)cc1	0.8	23	0.5	1	0.8	53*
N/C(=N\OC(=O)c1cc(Cl)ccc1Cl)c1ccccn1	1.1	-6	0.3	1	1.1	75*
CC(C)(C)C(=O)NC(=S)Nc1sc2c(c1C(N)=O)CCC2	0.5	50*	0.8	0.7	1	21
Cc1nc2ccccn2c1C(=O)Nc1ccc2c(c1)OCCO2	0.9	11	0.5	1.1	1	54*
Cc1cc(C)n(C(=O)c2cc3c(s2)CCCC3)n1	0.9	12	1	0.9	0.9	-2
COc1ccc2ccccc2c1C1CC(=O)N2CN(C3CCCCC3)CSC2=C1C#N (configuration not stated)	0.6	38	1	0.7	0.5	2
Cc1ccc(N=C2S/C(=C\c3cn(CC(=O)O)c4ccccc34)C(=O)N2C)cc1	0.9	8	1.1	1.2	1.1	-5
O=C(O)/C=C/C(=O)Nc1ccccc1C(=O)OCC(=O)c1ccc2c(c1)OCCO2	0.9	6	0	-0.1	1	96*
COC(=O)C1=C(O)/C(=C\c2ccc(CNS(=O)(=O)c3ccc(Cl)cc3)o2)N=C1C	0.7	26	1	1.3	1.4	-2
SMILES	Diaph act CS	Diaphorase inh	FLuc stim CS	PMI act	PMI act satM6P	FLuc inh counter
Cc1cccnc1NC(=S)NC(=O)c1cccs1	0.8	24	0.3	0.8	0.9	71*
O=C(O)c1cccc(NC(=S)N/N=C/c2ccccc2OCc2ccc(Br)cc2)c1	0.5	51*	1	1	1.1	4
Cc1ccc(N2C(=O)NC3(CCCCC3)C2=O)cc1	0.8	19	1	0.9	0.8	3
Nc1nc(-c2ccccn2)nc(N)c1Cc1ccccc1F	0.9	5	0.4	0.9	0.8	57*
O=C1S/C(=C\c2ccc(O)c([N+](=O)[O-])c2)C(=O)N1c1ccccc1Cl	1.1	-6	1	1.1	1	1
Cc1cc2oc(=O)cc(CN3CCc4ccccc43)c2cc1Cl	0.8	21	1.1	1.1	1.1	-5
Clc1ccc2oc(-c3ccccn3)nc2c1	1	-5	0.3	1	1.1	69*
COc1ccc(OCCCC(=O)Nc2cccc([N+](=O)[O-])c2C)cc1	0.9	14	0.9	0.9	0.9	5
CCOC(=O)C1=C(O)/C(=C\c2ccc(CNS(=O)(=O)c3ccc(Br)cc3)o2)N=C1C	0.5	52*	1.1	1.3	1.4	-6
O=C(O)c1cccc(NC(=O)c2ccc(Cl)c(S(=O)(=O)N3CCCCCC3)c2)c1	0.9	6	0.3	1.2	1.1	65*
O=C(N/N=C1\CCc2ccccc21)c1ccccc1Cl	0.8	16	0.7	1.1	1	26
COc1n[nH]c(C(=O)Nc2nc3ccccc3s2)c1[N+](=O)[O-]	0.7	28	0.7	0.9	0.8	28
O=C(COC(=O)C1CC1)Nc1ccc2c(c1)OCO2	0.9	11	0.9	1.1	1.1	6
O=c1c2ccccc2cnn1-c1ccc2ccccc2c1	0.9	10	0.4	0.9	1	64*
CS(=O)(=O)N(CC(=O)N1CCCCCC1)c1ccc2c(c1)OCCO2	0.9	7	1.1	0.9	1	-12
CN(C)/C=C1\C(=O)N(c2ccc(Cl)cc2)CS1(=O)=O	1	2	0.7	1	1	30
O=C(Nc1ccc(Br)cc1)c1ccc(F)c(S(=O)(=O)NCc2cccs2)c1	1	2	1.1	1.1	1.2	-8
Cc1oc(-c2ccccc2F)nc1CS(=O)(=O)CC(=O)NCCN(C)C1CCCCC1	0.9	10	1.1	1	1	-6
COc1ccc2c(c1)CC/C(=C\Nc1ccc3c(c1)OCO3)C2=O	0.2	82*	0.3	0.1	0.2	68*
Fc1ccc(/C=N/c2c(-c3ccc(F)cc3)nc3n2CCS3)cc1	0.9	7	1	1	1	-4
O=C(NCc1ccc(F)cc1)c1cnn2ccccc12	0.9	11	0.8	1.1	1	17
COc1ccccc1-n1c(C)cc(/C=C2/C(=N)N3C(=NC2=O)SN=C3S(C)(=O)=O)c1C	0.8	19	0.1	1.5	1.1	87*
CC(C)/C(=N/Nc1ccccc1[N+](=O)[O-])c1ccccc1	0.5	50*	1	0.8	0.5	-4
CC(C)Oc1cccc(-c2cc(C(=O)NC(=S)N(C)c3ccccc3C(=O)O)c3ccccc3n2)c1	0.8	17	0.4	0.9	1	64*
